Data on twelve compounds can be found in ChEMBL document CHEMBL1144397, “Structure-based design: synthesis and biological evaluation of a series of novel cycloamide-derived HIV-1 protease inhibitors” (J Med Chem, 2005).

Molecules are shown by their SMILES. Some results are limits rather than exact numbers.

The target in test [1] is Human immunodeficiency virus type 1 protease (Human immunodeficiency virus 1, UniProt Q72874). Description: Inhibitory activity against human immunodeficiency virus 1 protease.
Test [2] concerns MT2. Description: (§1) Compound tested for the inhibition of HIV-induced cytopathogenicity in MT-2 cells. Type of test: functional. The conditions noted are these: Homo sapiens. In a few lines:
(§2)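 MT-2 cells (2 × 10^3/well) infected with 100 TCID50s of HIV-1LAI in presence of various agent concentrations; 37 °C for 7 days. Viability read by MTT (7.5 mg/mL in PBS), 2 h at 37 °C, formazan dissolved in acidified 2-propanol with 4% Triton X-100, OD 570 nm. IC50/IC75 from inhibition of cytopathogenicity; duplicate assays, mean of two or three.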

Test [3] concerns MT2. Described as §1. It is filed as functional, cell-based. The note with it: Homo sapiens. A digest of the protocol:
as §2

With `C=CCCCCC(NC(=O)c1cccc(O)c1OCCCC=C)C(O)CN(CC(C)C)S(=O)(=O)c1ccc(OC)cc1` (configuration not stated), in test [1], the inhibition constant Ki was 9 nM. In other words, the single-digit nanomolar range.
Compound `CCCCCCCC(NC(=O)c1cccc(O)c1O)C(O)CN(CC(C)C)S(=O)(=O)c1ccc(OC)cc1` (configuration not stated) showed an inhibitory constant (Ki) in test [1] of 270 nM.
Take `COc1ccc(S(=O)(=O)N(CC(C)C)CC(O)C2CCCCCCCCOc3c(O)cccc3C(=O)N2)cc1` (configuration not stated): it took 0.74 µM to reach the 75% level in test [2] (IC75). Also, half-maximal inhibition in test [3] (IC50) was put at 300 nM. This compound also came in with a Ki in test [1] of 0.7 nM.
In test [1], `COc1ccc(S(=O)(=O)N(CC(C)C)CC(O)C2CCCCCCCOc3c(O)cccc3C(=O)N2)cc1` (configuration not stated) came in with a Ki of 1 nM. This lies in the single-digit nanomolar range.
The compound `CC(C)CN(C[C@@H](O)[C@H](Cc1ccccc1)NC(=O)O[C@H]1CCOC1)S(=O)(=O)c1ccc(N)cc1` showed an IC75 in test [2] of 0.079 µM. The 50% inhibitory concentration (IC50) in test [3] is 28 nM.
For `CC(C)(C)NC(=O)[C@@H]1C[C@@H]2CCCC[C@@H]2CN1C[C@@H](O)[C@H](Cc1ccccc1)NC(=O)[C@H](CC(N)=O)NC(=O)c1ccc2ccccc2n1`, in that order: 0.047 µM and 12 nM.
The compound `C=CCCCCC(NC(=O)c1cccc(O)c1OCC=C)C(O)CN(CC(C)C)S(=O)(=O)c1ccc(OC)cc1` (configuration not stated) displayed a Ki in test [1] of 12 nM. This counts as double-digit nanomolar.
Same read-out and setting: to `C=CCCCCC(NC(=O)c1cccc(O)c1OCCC=C)C(O)CN(CC(C)C)S(=O)(=O)c1ccc2c(c1)OCO2` (configuration not stated) belongs 20 nM.
In the case of `C=CCCCCC(NC(=O)c1cccc(O)c1OCCC=C)C(O)CN(CC(C)C)S(=O)(=O)c1ccc(OC)cc1` (configuration not stated), the IC75 in test [2] was over 1 µM. Moreover, in test [3], the IC50 was over 1000 nM. In addition, the Ki in test [1] was found to be 2 nM.
Regarding `COc1ccc(S(=O)(=O)N(CC(C)C)CC(O)C2CCCCCCCCCOc3c(O)cccc3C(=O)N2)cc1` (configuration not stated), the 75% effect concentration (IC75) in test [2] was over 1 µM. This compound had an IC50 in test [3] of 560 nM. In test [1], this compound came in with a Ki of 2 nM.
In turn, `CC(C)CN(CC(O)C1CCCCCCCCOc2c(O)cccc2C(=O)N1)S(=O)(=O)c1ccc2c(c1)OCO2` (configuration not stated) registered an IC75 in test [2] of over 1 µM. Further, in test [3], the 50% inhibitory concentration (IC50) was over 1000 nM. Also, the affinity in test [1] corresponds to a Ki of 3 nM.
`COc1ccc(S(=O)(=O)N(CC(C)C)CC(O)C2CCCC/C=C\COc3c(O)cccc3C(=O)N2)cc1` (configuration not stated) gave an inhibition constant Ki in test [1] of 2 nM. In other words, the single-digit nanomolar range.
